Legend:
[1] = target: T1, Broad substrate specificity ATP-binding cassette transporter ABCG2 (Homo sapiens, UniProt Q9UNQ0); assay: Inhibition of c-terminal GFP-tagged human ABCG2 expressed in MDCK2 cells preincubated for 30 mins before Hoechst 33342 addition by Hoechst 33342 accumulation assay; type: cell-based
T1 sequence (Q9UNQ0 whole entry): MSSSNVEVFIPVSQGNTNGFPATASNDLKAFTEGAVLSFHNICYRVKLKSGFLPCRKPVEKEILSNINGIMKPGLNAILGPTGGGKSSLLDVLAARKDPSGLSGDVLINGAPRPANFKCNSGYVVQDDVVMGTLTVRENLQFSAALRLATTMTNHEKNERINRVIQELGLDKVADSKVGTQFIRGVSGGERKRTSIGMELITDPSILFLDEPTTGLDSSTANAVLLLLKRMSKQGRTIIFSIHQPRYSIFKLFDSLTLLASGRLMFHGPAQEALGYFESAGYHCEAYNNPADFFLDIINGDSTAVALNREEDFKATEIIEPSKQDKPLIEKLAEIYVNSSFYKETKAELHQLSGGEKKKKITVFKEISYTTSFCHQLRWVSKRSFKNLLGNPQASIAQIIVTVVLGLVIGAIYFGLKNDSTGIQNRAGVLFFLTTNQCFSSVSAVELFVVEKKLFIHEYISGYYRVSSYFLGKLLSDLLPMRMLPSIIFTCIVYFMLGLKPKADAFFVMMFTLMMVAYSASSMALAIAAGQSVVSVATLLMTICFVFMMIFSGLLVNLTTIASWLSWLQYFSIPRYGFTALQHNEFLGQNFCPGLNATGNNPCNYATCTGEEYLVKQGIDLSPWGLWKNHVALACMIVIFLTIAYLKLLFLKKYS
In short: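 MDCK II cells transfected with human ABCG2 fused C-terminally to GFP, washed in Krebs-HEPES buffer pH 7.0; ~30,000 cells/well, compound 30 min at 37 °C. 6 µM Hoechst 33342 solution added, fluorescence (ex 355/em 460 nm) every 60 s to 120 min. Final methanol ≤5%, DMSO ≤0.1%.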

[2] = target: ABCC1 (Homo sapiens, UniProt P33527); assay: Inhibition of ABCC1 in human H69AR cells at 10 uM preincubated for 30 mins before calcein AM addition by calcein AM assay relative to CsA; type: cell-based; conditions: probe calcein AM
In short: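 H69AR cells (ABCC1-overexpressing) washed in Krebs-HEPES buffer pH 7.0; ~30,000 cells/well preincubated with compound 30 min at 37 °C, 5% CO2. Then 1.25 µM calcein AM solution added, fluorescence at ex 485/em 520 nm every 60 s for 60 min at 37 °C. Screened at 10 µM; activity expressed relative to cyclosporine A.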

[3] = target: T1, Broad substrate specificity ATP-binding cassette transporter ABCG2; assay: Inhibition of c-terminal GFP-tagged human ABCG2 expressed in MDCK2 cells preincubated for 30 mins before Pheophorbide A addition by Pheophorbide A assay; type: cell-based
[4] = Intrinsic cytotoxicity against MDCK2 cells over-expressing human ABCG2 incubated for 72 hrs by MTT assay; type: ADME, cell-based, Canis lupus familiaris, MDCK-II; conditions: dog
In short: (§1)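 MDCK II cells incubated 72 h with compound dilutions, then MTT added; viability from formazan formation. […] Methanol (≤1.8%) and DMSO (≤1%) vehicle tested alone.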

[5] = Intrinsic cytotoxicity against parental MDCK2 cells incubated for 72 hrs by MTT assay; type: cell-based, Canis lupus familiaris, MDCK-II; conditions: dog; in short: as §1
[6] = test system: ABCG2; assay: Therapeutic index, ratio of GI50 for intrinsic cytotoxicity against MDCK2 cells over-expressing human ABCG2 top IC50 for inhibition of c-terminal GFP-tagged human ABCG2 expressed in MDCK2 cells; type: toxicity, cell-based; conditions: dog, read-out: RatioGI50
In short: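 Ratio of MTT GI50 (72 h, MDCK II) to IC50 from the Hoechst 33342 accumulation assay.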

[7] = target: ATP-dependent translocase ABCB1 (Homo sapiens, UniProt P08183); assay: Inhibition of ABCB1 in human A2780adr cells preincubated for 30 mins before calcein AM addition by calcein AM assay; type: cell-based
In short: (§2)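 A2780adr cells (ABCB1-overexpressing, doxorubicin-selected one passage every 10 passages) washed three times in Krebs-HEPES buffer pH 7.0; ~30,000 cells/well with compound dilutions, 30 min at 37 °C, 5% CO2. Calcein AM added (1.25 µM solution), fluorescence (ex 485/em 520 nm) read every 60 s for 60 min at 37 °C. Single-point screen at 10 µM relative to cyclosporine A; IC50 from full curves.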

[8] = target: ABCB1 (Homo sapiens, UniProt P08183); assay: Inhibition of ABCB1 in human A2780adr cells at 10 uM preincubated for 30 mins before calcein AM addition by calcein AM assay relative to CsA; type: cell-based; conditions: probe calcein AM; in short: as §2
[9] = test system: ABCG2; assay: Therapeutic index, ratio of GI50 for intrinsic cytotoxicity against MDCK2 cells over-expressing human ABCG2 top IC50 for inhibition of c-terminal GFP-tagged human ABCG2 expressed in MDCK2 cells relative to Ko143; type: toxicity, cell-based; conditions: dog, read-out: TI

Chain of ABCC1 (P33527 whole entry): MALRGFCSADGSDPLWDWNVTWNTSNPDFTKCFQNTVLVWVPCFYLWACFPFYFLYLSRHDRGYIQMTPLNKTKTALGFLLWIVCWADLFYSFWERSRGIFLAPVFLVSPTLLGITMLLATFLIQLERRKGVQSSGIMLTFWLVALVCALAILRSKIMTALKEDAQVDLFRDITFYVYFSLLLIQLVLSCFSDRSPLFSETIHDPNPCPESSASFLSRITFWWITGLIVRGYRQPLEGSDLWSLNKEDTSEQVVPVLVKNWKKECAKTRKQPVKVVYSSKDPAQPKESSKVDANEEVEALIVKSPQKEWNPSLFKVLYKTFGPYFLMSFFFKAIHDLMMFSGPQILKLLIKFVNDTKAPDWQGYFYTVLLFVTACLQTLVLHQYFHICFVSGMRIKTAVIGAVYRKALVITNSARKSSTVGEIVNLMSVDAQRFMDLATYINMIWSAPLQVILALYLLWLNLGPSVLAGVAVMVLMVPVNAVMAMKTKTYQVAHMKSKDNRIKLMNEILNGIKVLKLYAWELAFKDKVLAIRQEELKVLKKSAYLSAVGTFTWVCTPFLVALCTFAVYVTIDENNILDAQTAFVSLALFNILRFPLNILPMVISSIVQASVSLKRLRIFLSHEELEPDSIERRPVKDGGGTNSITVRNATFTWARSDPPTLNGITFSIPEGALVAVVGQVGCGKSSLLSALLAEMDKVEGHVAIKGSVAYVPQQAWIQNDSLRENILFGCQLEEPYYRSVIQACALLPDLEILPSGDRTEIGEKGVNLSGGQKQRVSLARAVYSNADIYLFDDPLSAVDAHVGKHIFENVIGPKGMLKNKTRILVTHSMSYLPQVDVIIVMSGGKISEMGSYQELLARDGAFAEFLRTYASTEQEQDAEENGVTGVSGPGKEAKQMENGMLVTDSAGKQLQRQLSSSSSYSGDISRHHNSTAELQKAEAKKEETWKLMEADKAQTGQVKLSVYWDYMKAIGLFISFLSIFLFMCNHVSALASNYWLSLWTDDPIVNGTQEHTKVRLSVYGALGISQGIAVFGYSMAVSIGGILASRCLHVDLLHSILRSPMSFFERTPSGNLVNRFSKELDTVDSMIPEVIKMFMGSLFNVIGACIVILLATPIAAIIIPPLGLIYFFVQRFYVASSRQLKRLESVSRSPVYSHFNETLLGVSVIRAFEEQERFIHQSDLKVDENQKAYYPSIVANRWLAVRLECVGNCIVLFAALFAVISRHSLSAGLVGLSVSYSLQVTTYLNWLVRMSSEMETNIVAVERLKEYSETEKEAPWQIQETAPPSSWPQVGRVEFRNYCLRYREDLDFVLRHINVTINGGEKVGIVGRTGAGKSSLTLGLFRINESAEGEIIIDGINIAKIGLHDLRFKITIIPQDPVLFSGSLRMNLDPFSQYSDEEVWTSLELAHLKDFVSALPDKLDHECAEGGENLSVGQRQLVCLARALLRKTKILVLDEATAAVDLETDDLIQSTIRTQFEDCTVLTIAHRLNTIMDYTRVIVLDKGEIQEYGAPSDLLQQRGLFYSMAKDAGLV
Chain of ATP-dependent translocase ABCB1 (P08183 whole entry): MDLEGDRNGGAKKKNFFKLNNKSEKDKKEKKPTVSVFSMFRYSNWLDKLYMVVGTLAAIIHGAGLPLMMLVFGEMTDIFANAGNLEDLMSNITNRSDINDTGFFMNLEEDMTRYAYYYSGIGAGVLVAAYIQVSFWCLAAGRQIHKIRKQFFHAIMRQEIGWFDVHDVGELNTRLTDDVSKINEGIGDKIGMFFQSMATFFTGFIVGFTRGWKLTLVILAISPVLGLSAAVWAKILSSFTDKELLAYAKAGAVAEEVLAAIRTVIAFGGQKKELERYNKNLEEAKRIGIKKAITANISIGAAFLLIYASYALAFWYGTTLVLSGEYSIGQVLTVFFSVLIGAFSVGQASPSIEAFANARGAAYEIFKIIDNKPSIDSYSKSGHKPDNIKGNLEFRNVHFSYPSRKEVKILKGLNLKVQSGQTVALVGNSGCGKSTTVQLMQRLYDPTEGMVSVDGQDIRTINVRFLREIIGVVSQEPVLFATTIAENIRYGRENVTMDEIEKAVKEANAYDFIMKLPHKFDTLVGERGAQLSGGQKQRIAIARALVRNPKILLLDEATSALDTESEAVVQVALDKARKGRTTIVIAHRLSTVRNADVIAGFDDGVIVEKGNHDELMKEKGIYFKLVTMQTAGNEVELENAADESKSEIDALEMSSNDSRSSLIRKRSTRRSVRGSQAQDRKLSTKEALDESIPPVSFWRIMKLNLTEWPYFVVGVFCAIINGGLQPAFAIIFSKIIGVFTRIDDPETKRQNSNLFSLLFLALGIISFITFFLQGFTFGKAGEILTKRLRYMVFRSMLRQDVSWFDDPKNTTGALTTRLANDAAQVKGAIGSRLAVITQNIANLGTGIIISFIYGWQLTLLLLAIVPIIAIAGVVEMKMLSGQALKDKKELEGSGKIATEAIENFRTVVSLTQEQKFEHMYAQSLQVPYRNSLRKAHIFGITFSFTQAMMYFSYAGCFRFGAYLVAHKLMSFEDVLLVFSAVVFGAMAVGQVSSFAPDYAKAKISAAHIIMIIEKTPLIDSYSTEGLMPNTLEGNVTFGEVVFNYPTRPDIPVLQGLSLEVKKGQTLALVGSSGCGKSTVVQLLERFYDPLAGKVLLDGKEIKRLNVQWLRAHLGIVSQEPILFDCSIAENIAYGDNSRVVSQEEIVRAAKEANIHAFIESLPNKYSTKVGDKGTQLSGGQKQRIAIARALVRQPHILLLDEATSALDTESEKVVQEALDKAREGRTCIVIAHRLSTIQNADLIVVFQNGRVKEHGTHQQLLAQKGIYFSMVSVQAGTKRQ
Chain of ABCB1 (P08183 whole entry): as above

| SMILES | IC50 [1] [nM] | IC50 [3] [nM] | GI50 at 72 h [4] [nM] | GI50 at 72 h [5] [nM] | selectivity ratio [6] | also measured |
| --- | --- | --- | --- | --- | --- | --- |
| CC(C)(C)OC(=O)c1ccc(Nc2nc(-c3ccccc3)nc3ccccc23)cc1 | 5650 |  |  |  |  |  |
| O=C(O)c1ccc(Nc2nc(-c3ccccc3)nc3ccccc23)cc1 | 6380 |  |  |  |  | inhibition at 10 µM [2]: > 25% |
| N#Cc1ccc(Nc2nc(-c3ccccc3)nc3ccccc23)cc1 | 69.9 | 84.5 | 7960 | 16600 | 113 |  |
| CSc1cccc(Nc2cc(-c3ccccc3)nc3ccccc23)c1 | 1900 |  |  |  |  | IC50 [7]: 1420 nM; inhibition at 10 µM [8]: > 25%; inhibition at 10 µM [2]: > 25% |
| Cc1cccc(Nc2nc(-c3ccccc3)nc3ccccc23)c1 | 1150 |  | 12800 | 24000 | 11.1 | IC50 [7]: 3000 nM; inhibition at 10 µM [8]: > 25% |
| O=[N+]([O-])c1cc(Nc2nc(-c3ccccc3)nc3ccccc23)ccc1O | 80 | 113 | 52400 | 152000 | 655 | selectivity ratio [9]: 13 |
| CC(C)(C)c1cccc(Nc2nc(-c3ccccc3)nc3ccccc23)c1 | 1070 |  |  |  |  |  |
| COc1ccc(Nc2nc(-c3ccccc3)nc3ccccc23)cc1OC | 152 |  | 22500 | 17000 | 148 | IC50 [7]: 1860 nM; inhibition at 10 µM [8]: > 25% |
| CC(=O)Nc1cccc(Nc2cc(-c3ccccc3)nc3ccccc23)c1 | 1630 |  |  |  |  | IC50 [7]: 660 nM; inhibition at 10 µM [8]: > 25%; inhibition at 10 µM [2]: > 25% |
| Fc1cccc(Nc2nc(-c3ccccc3)nc3ccccc23)c1 | 355 | 405 | 17200 | 27500 | 48.5 |  |
| Ic1cccc(Nc2nc(-c3ccccc3)nc3ccccc23)c1 | 791 |  | 4750 | 16600 |  |  |
| CC(=O)Nc1cccc(Nc2nc(-c3ccccc3)nc3ccccc23)c1 | 278 | 224 | 12900 | 30900 | 46.4 |  |
| COC(=O)c1ccc(Nc2nc(-c3ccccc3)nc3ccccc23)cc1 | 944 |  |  |  |  | inhibition at 10 µM [2]: > 25% |
| COc1cc(Nc2nc(-c3ccccc3)nc3ccccc23)ccc1Br | 289 | 202 |  |  |  |  |
| Clc1ccc(Nc2nc(-c3ccccc3)nc3ccccc23)cc1 | 830 |  | 6750 | 14800 | 8.13 |  |
| N#Cc1ccc(Nc2cc(-c3ccccc3)nc3ccccc23)cc1 | 846 |  |  |  |  | IC50 [7]: 4740 nM; inhibition at 10 µM [8]: > 25% |
| Fc1ccc(Nc2nc(-c3ccccc3)nc3ccccc23)cc1 | 1060 |  | 29000 | 25600 | 27.4 |  |
| Fc1cccc(Nc2cc(-c3ccccc3)nc3ccccc23)c1 | 2130 |  |  |  |  |  |
| Ic1ccc(Nc2nc(-c3ccccc3)nc3ccccc23)cc1 | 612 |  | 9250 | 8850 | 15.1 |  |
| COc1ccc2c3c([nH]c2c1)[C@H](CC(C)C)N1C(=O)[C@H](CCC(=O)OC(C)(C)C)NC(=O)[C@@H]1C3 |  |  | 11100 | 10900 |  |  |
| O=S(=O)(F)c1ccc(Nc2nc(-c3ccccc3)nc3ccccc23)cc1 | 556 |  |  |  |  |  |
| CSc1cccc(Nc2nc(-c3ccccc3)nc3ccccc23)c1 | 1190 |  |  |  |  | inhibition at 10 µM [2]: > 25% |
| Cc1cc(Nc2nc(-c3ccccc3)nc3ccccc23)ccc1I | 1460 |  |  |  |  |  |
| Oc1ccc(Nc2nc(-c3ccccc3)nc3ccccc23)cc1 | 204 | 304 | 12200 | 26900 | 59.8 |  |
| Cc1ccc(Nc2nc(-c3ccccc3)nc3ccccc23)cc1 | 1480 |  |  |  |  |  |
| C#Cc1cccc(Nc2nc(-c3ccccc3)nc3ccccc23)c1 | 672 | 513 |  |  |  |  |
| COc1cccc(Nc2cc(-c3ccccc3)nc3ccccc23)c1 | 951 |  |  |  |  | IC50 [7]: 2780 nM; inhibition at 10 µM [8]: > 25% |
| O=C(Nc1ccccc1C(=O)Nc1ccc(CCN2CCc3ccccc3C2)cc1)c1cnc2ccccc2c1 | 704 | 741 |  |  |  |  |
| COc1ccc(Nc2nc(-c3ccccc3)nc3ccccc23)cc1F | 872 | 689 |  |  |  |  |
| CC(C)(C)c1ccc(Nc2nc(-c3ccccc3)nc3ccccc23)cc1 | 1060 |  |  |  |  |  |
